Measured values collected from several papers.
Protocols differ between the studies behind these lines.
Target: Serine/threonine-protein kinase pim-1 (PIM1, Homo sapiens, UniProt P11309)

| Structure (SMILES) | assay | conditions | quantity | result |
| --- | --- | --- | --- | --- |
| CN1CCN(C(=O)c2ccc(NC(=O)Nc3ccc(N(C)c4ccnc(Nc5ccc(CS(C)(=O)=O)cc5)n4)cc3)cc2)CC1 | binding | 1 µM | remaining binding | 100% |
| CC#CC(=O)N1CCC[C@H]1c1nc(-c2ccc(C(=O)Nc3ccccn3)cc2)c2c(N)nccn12 | enzyme activity, inhibitor | 1 µM | inhibition | 0% |
| N#Cc1ccc(NC(=O)Nc2ccccc2)cc1 | cell-free assay, competition with immobilised ligand | 25 µM | remaining binding | 87% |
| CC(C)S(=O)(=O)c1ccc2nccc(Nc3ccc4sc(C5CCCC5)nc4c3)c2c1 | enzyme activity, inhibitor | 1 µM | activity vs control | 101% |
| C=CC(=O)N1CCC([C@@H]2CCNc3c(C(N)=O)c(-c4ccc(Oc5ccccc5)cc4)nn32)CC1 | enzyme activity, inhibitor | 1 µM | inhibition | 6% |
| C#Cc1cnc(Nc2ccnc(CO)c2)nc1Nc1ccccc1S(C)(=O)=NC#N (centres unmarked) | cell-free assay | 1 µM | remaining signal | 87% |
| CCCCC(=O)Nc1ccc(-c2ccc3ncn(CCC)c(=O)c3c2)cn1 | binding, competition with immobilised ligand | 0.5 µM | remaining binding | 100% |
| C[C@H]1CC[C@H](n2c3cnccc3c3cnc(Nc4ccc5c(n4)CCN(C(=O)CO)C5)nc32)CC1 | cell-free assay | 1 µM | remaining signal | 59% |
| COc1ccc2oc(-c3ccc4nc(N)oc4c3)c/c(=N\c3ccccc3NC(=O)CCN)c2c1 | binding | 1 µM | remaining binding | 119% |
| CC(=O)ON=C1C=CC(=C(C#N)c2ccccc2)C=C1 | enzyme activity, inhibitor, ADP detection | 20 µM | activity vs control | 102% |
| C1=C/COCc2cc(ccc2OCCN2CCCC2)Nc2nccc(n2)-c2cccc(c2)COC/1 | binding | 0.1 µM | remaining binding | 100% |
